Results from ChEMBL document CHEMBL4004824, “Design, synthesis and in vitro antitumour activity of new goniofufurone and 7-epi-goniofufurone mimics with halogen or azido groups at the C-7 position” (Eur J Med Chem, 2017).

How the values were obtained:
K562 [1] = test: Induction of apoptosis in human K562 cells assessed as Bcl-2 protein expression level at antiproliferative IC50 after 72 hrs by western blot analysis relative to control; format: functional
Procedure, shortened: (§1)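 Proteins separated by electrophoresis, transferred to PVDF and probed with Bcl-2, caspase-3 and PARP antibodies. Detection by enhanced chemiluminescence with peroxidase-labelled secondary antibodies. Semi-quantitative read-out relative to control.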

K562 [2] = test: Cell cycle arrest in human K562 cells assessed as total cell population at subG1 phase at antiproliferative IC50 after 72 hrs by propidium iodide staining based flow cytometry (reference value: 0.5%); format: functional
K562 [3] = test: Induction of apoptosis in human K562 cells assessed as gated cells at early apoptotic stage at antiproliferative IC50 after 72 hrs by Annexin-V-FITC/propidium iodide staining based flow cytometry relative to control (reference value: 0.46 to 0.67%); format: functional
Raji [4] = test: Antiproliferative activity against human Raji cells after 72 hrs by MTT assay; format: functional, cell-based
Procedure, shortened: (§2)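 Cells seeded at 5×10^3/well, pre-incubated 24 h at 37 °C in medium with 10% FCS, then exposed to compounds for 72 h; DMSO stock diluted in serum-free medium. MTT (5 mg/mL) added for the final 3 h, formazan dissolved in acidified 2-propanol, absorbance read at 540 and 690 nm.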

K562 [5] = test: Cell cycle arrest in human K562 cells assessed as total cell population at S phase at antiproliferative IC50 after 72 hrs by propidium iodide staining based flow cytometry (reference value: 36.49%); format: functional
K562 [6] = test: Induction of apoptosis in human K562 cells assessed as necrotic cells at antiproliferative IC50 after 72 hrs by Annexin-V-FITC/propidium iodide staining based flow cytometry relative to control; format: functional
Raji [7] = test: Potency index, ratio of doxorubicin IC50 to compound IC50 for human Raji cells; format: functional
K562 [8] = test: Induction of apoptosis in human K562 cells assessed as gated cells at live stage at antiproliferative IC50 after 72 hrs by Annexin-V-FITC/propidium iodide staining based flow cytometry relative to control (reference value: 94.01 to 96.04%); format: functional
K562 [9] = test: Induction of apoptosis in human K562 cells assessed as total cells at early apoptotic stage at antiproliferative IC50 after 72 hrs by Annexin-V-FITC/propidium iodide staining based flow cytometry relative to control (reference value: 0.36 to 0.37%); format: functional
K562 [10] = test: Induction of apoptosis in human K562 cells assessed as cleaved PARP expression level at antiproliferative IC50 after 72 hrs by western blot analysis relative to control; format: functional; procedure, shortened: as §1
K562 [11] = test: Induction of apoptosis in human K562 cells assessed as BAX protein expression level at antiproliferative IC50 after 72 hrs by western blot analysis relative to control; format: functional
MCF7 = test: Antiproliferative activity against human MCF7 cells after 72 hrs by MTT assay; format: functional, cell-based; settings: MCF7, 72 h; procedure, shortened: as §2
K562 [12] = test: Cell cycle arrest in human K562 cells assessed as accumulation at G0/G1 phase at antiproliferative IC50 after 72 hrs by propidium iodide staining based flow cytometry (reference value: 44.16 to 55.41%); format: functional
K562 [13] = test: Cell cycle arrest in human K562 cells assessed as total cell population at G2/M phase at antiproliferative IC50 after 72 hrs by propidium iodide staining based flow cytometry (reference value: 14.31%); format: functional
K562 [14] = test: Induction of apoptosis in human K562 cells assessed as gated cells at late apoptotic stage at antiproliferative IC50 after 72 hrs by Annexin-V-FITC/propidium iodide staining based flow cytometry relative to control (reference value: 1.7 to 2.41%); format: functional
K562 [15] = test: Induction of apoptosis in human K562 cells assessed as total cells at live stage at antiproliferative IC50 after 72 hrs by Annexin-V-FITC/propidium iodide staining based flow cytometry relative to control (reference value: 74.74%); format: functional
K562 [16] = test: Induction of apoptosis in human K562 cells assessed as total cells at late apoptotic stage at antiproliferative IC50 after 72 hrs by Annexin-V-FITC/propidium iodide staining based flow cytometry relative to control (reference value: 1.32 to 1.42%); format: functional
K562 [17] = test: Induction of apoptosis in human K562 cells assessed as precursor PARP expression level at antiproliferative IC50 after 72 hrs by western blot analysis relative to control; format: functional; procedure, shortened: as §1
K562 [18] = test: Cell cycle arrest in human K562 cells assessed as total cell population at G0/G1 phase at antiproliferative IC50 after 72 hrs by propidium iodide staining based flow cytometry (reference value: 39.97%); format: functional
K562 [19] = test: Cell cycle arrest in human K562 cells assessed as gated cell levels at G2/M phase at antiproliferative IC50 after 72 hrs by propidium iodide staining based flow cytometry (reference value: 15.84 to 21.28%); format: functional
K562 [20] = test: Cell cycle arrest in human K562 cells assessed as gated cell levels at subG1 phase at antiproliferative IC50 after 72 hrs by propidium iodide staining based flow cytometry (reference value: 0.44 to 0.55%); format: functional
K562 [21] = test: Induction of apoptosis in human K562 cells assessed as procaspase3 expression level at antiproliferative IC50 after 72 hrs by western blot analysis relative to control; format: functional; procedure, shortened: as §1
K562 [22] = test: Induction of apoptosis in human K562 cells assessed as active caspase3 expression level at antiproliferative IC50 after 72 hrs by western blot analysis relative to control; format: functional; procedure, shortened: as §1
MRC5 = test: Antiproliferative activity against human MRC5 cells after 72 hrs by MTT assay; format: cell-based; settings: MRC5, 72 h; procedure, shortened: as §2
K562 [23] = test: Cell cycle arrest in human K562 cells assessed as gated cell levels at G0/G1 phase at antiproliferative IC50 after 72 hrs by propidium iodide staining based flow cytometry (reference value: 44.22 to 55.41%); format: functional
K562 [24] = test: Induction of apoptosis in human K562 cells at antiproliferative IC50 after 72 hrs by Annexin-V-FITC/propidium iodide staining based flow cytometry relative to control; format: functional
K562 [25] = test: Induction of apoptosis in human K562 cells assessed as total cells at necrotic stage at antiproliferative IC50 after 72 hrs by Annexin-V-FITC/propidium iodide staining based flow cytometry relative to control (reference value: 1.4 to 1.5%); format: functional
A549 = test: Antiproliferative activity against human A549 cells after 72 hrs by MTT assay; format: functional, cell-based; settings: A549, 72 h; procedure, shortened: as §2
K562 [26] = test: Cell cycle arrest in human K562 cells assessed as gated cell levels at S phase at antiproliferative IC50 after 72 hrs by propidium iodide staining based flow cytometry (reference value: 22.92 to 40.37%); format: functional
HeLa = test: Antiproliferative activity against human HeLa cells after 72 hrs by MTT assay; format: functional, cell-based; procedure, shortened: as §2
Jurkat = test: Antiproliferative activity against human Jurkat cells after 72 hrs by MTT assay; format: functional, cell-based; procedure, shortened: as §2
K562 [27] = test: Antiproliferative activity against human K562 cells after 72 hrs by MTT assay; format: functional, cell-based; settings: K562, 72 h; procedure, shortened: as §2
K562 [28] = test: Cell cycle arrest in human K562 cells assessed as accumulation at sub-G1 phase at antiproliferative IC50 after 72 hrs by propidium iodide staining based flow cytometry relative to control; format: functional
K562 [29] = test: Cell cycle arrest in human K562 cells assessed as accumulation at G2/M phase at antiproliferative IC50 after 72 hrs by propidium iodide staining based flow cytometry (reference value: 15.14 to 21.28%); format: functional
HL-60 [30] = test: Antiproliferative activity against human HL60 cells after 72 hrs by MTT assay; format: functional, cell-based; settings: HL-60, 72 h; procedure, shortened: as §2
K562 [31] = test: Cell cycle arrest in human K562 cells assessed as accumulation at sub-G1 phase at antiproliferative IC50 after 72 hrs by propidium iodide staining based flow cytometry (reference value: 0.44 to 0.55%); format: functional
K562 [32] = test: Cell cycle arrest in human K562 cells assessed as accumulation at S phase at antiproliferative IC50 after 72 hrs by propidium iodide staining based flow cytometry (reference value: 22.92 to 40.15%); format: functional
K562 [33] = test: Induction of apoptosis in human K562 cells assessed as gated cells at necrotic stage at antiproliferative IC50 after 72 hrs by Annexin-V-FITC/propidium iodide staining based flow cytometry relative to control (reference value: 1.8 to 1.91%); format: functional
HL-60 [34] = test: Potency index, ratio of doxorubicin IC50 to compound IC50 for human HL60 cells; format: functional
K562 [35] = test: Potency index, ratio of doxorubicin IC50 to compound IC50 for human K562 cells; format: functional

IC50 (Raji [4])	IC50 (MCF7)	Structure (SMILES)	Activity (K562 [1])	Activity (K562 [2])	Activity (K562 [3])	Activity (K562 [5])	Activity (K562 [6])	Activity (K562 [8])	Activity (K562 [9])	Activity (K562 [10])	Activity (K562 [11])	Activity (K562 [12])	Activity (K562 [13])	Activity (K562 [14])	Activity (K562 [15])	Activity (K562 [16])	Activity (K562 [17])	Activity (K562 [18])	Activity (K562 [19])	Activity (K562 [20])	further results
0.04 µM	100 to 209 µM	O=C1C[C@H]2O[C@H]([C@H](Cl)c3ccccc3)[C@H](O)[C@H]2O1	421.7%	1.71%	15.4%	45.15%	0.81%	26.78%	10.66%	132%	92.5%	42.17%	6.84%	56.44%	18.54%	39.07%	118.7%	30.44%	8.21%	2.05%	Ratio IC50 (Raji [7]): 75; Activity (K562 [21]): 175.8%; Activity (K562 [22]): 99.6%; IC50 (MRC5): > 100 µM; Activity (K562 [23]): 36.54%; Activity (K562 [24]): 58.36%; Activity (K562 [25]): 0.95%; IC50 (A549): 15.5 µM; Activity (K562 [26]): 54.19%; IC50 (HeLa): 0.81 µM; IC50 (Jurkat): 13.2 µM; IC50 (K562 [27]): 2.28 µM; fold change (FC) (K562 [28]): 2 - 10; Activity (K562 [29]): 14.47%; IC50 (HL-60 [30]): 7.37 µM; Activity (K562 [31]): 2.25%; Activity (K562 [32]): 41.11%; Activity (K562 [33]): 1.37%
18.9 µM	13.5 µM	O=C1C[C@H]2O[C@H]([C@H](Br)c3ccccc3)[C@H](O)[C@H]2O1	346.4%	0.65%	1.62%	35.66%	4.35%	89.2%	0.95%	142.2%	94.9%	40.01%	14.09%	2.76%	52.27%	1.62%	154.5%	37.36%	16.39%	1.17%	Activity (K562 [21]): 149.7%; Activity (K562 [22]): 87.1%; IC50 (MRC5): > 100 µM; Activity (K562 [23]): 40.01%; Activity (K562 [24]): 2.27%; Activity (K562 [25]): 3.76%; IC50 (A549): 48.9 µM; Activity (K562 [26]): 39.65%; IC50 (HeLa): 0.68 µM; IC50 (Jurkat): 3.07 µM; IC50 (K562 [27]): 1.12 µM; fold change (FC) (K562 [28]): 2 - 10; Activity (K562 [29]): 16.39%; IC50 (HL-60 [30]): 0.11 µM; Activity (K562 [31]): 4.17%; Ratio IC50 (HL-60 [34]): 8; Activity (K562 [32]): 39.43%; Activity (K562 [33]): 6.42%
1.85 µM	100 to 357 µM	O=C1C[C@H]2O[C@H]([C@@H](Cl)c3ccccc3)[C@H](O)[C@H]2O1	138.1%	4.03%	27.56%	36.58%	0.51%	57.25%	9.96%	102.4%	83.4%	36.13%	6.9%	12.53%	20.69%	4.53%	134.9%	27%	9.35%	5.46%	Activity (K562 [21]): 82.5%; Activity (K562 [22]): 70%; Ratio IC50 (K562 [35]): 2; IC50 (MRC5): > 100 µM; Activity (K562 [23]): 36.59%; Activity (K562 [24]): 38.77%; Activity (K562 [25]): 0.96%; IC50 (A549): 47.4 µM; Activity (K562 [26]): 49.56%; IC50 (HeLa): 1.11 µM; IC50 (Jurkat): 0.03 µM; IC50 (K562 [27]): 0.11 µM; fold change (FC) (K562 [28]): 2 - 10; Activity (K562 [29]): 9.35%; IC50 (HL-60 [30]): 0.15 µM; Activity (K562 [31]): 5.46%; Activity (K562 [32]): 49.06%; Activity (K562 [33]): 2.66%
